According to ChEMBL document CHEMBL1151252, “New lamellarin alkaloids from the Indian ascidian Didemnum obscurum and their antioxidant properties” (J Nat Prod, 2004):

How the values were obtained:
[1] = DPPH radical scavenging activity assessed as ratio of IC50 for trolox to IC50 for test compound; format: functional
How it was run: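 TEAC is the ratio of Trolox IC50 to sample IC50. Both come from the same HPLC DPPH scavenging assay: 250 μM final DPPH, 20 min in the dark at room temperature, reversed-phase HPLC with diode-array detection. Each IC50 is derived by linear regression from at least five concentrations in triplicate.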

[2] = test system: Radical scavenging activity; assay: Antioxidant activity assessed as DPPH radical scavenging activity by HPLC; format: functional
How it was run: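 In the HPLC DPPH assay, test material in methanol or DMSO is mixed 1:1 with methanolic DPPH (final 250 μM) and held in the dark for 20 min at room temperature, then filtered and run on reversed-phase HPLC with diode-array detection. IC50 is obtained by linear regression over at least five concentrations, each in triplicate.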

Work on CC(C)(Sc1cc(C(C)(C)C)c(O)c(C(C)(C)C)c1)Sc1cc(C(C)(C)C)c(O)c(C(C)(C)C)c1 [PROBUCOL] yielded a Ratio IC50 [1] of 1.29 and an IC50 [2] of 52.7 µM.

Work on Cc1c(C)c2c(c(C)c1O)CCC(C)(C(=O)O)O2 (stereo unspecified) [TROLOX] yielded a Ratio IC50 [1] of 1 and an IC50 [2] of 67.8 µM.

Cc1c(C)c2c(c(C)c1O)CC[C@@](C)(CCC[C@H](C)CCC[C@H](C)CCCC(C)C)O2 [ALPHA-TOCOPHEROL] gave a Ratio IC50 [1] of 1.07 and an IC50 [2] of 63.6 µM.
